Results on 11 compounds are retold here after PMC7115694 (European Journal of Medicinal Chemistry, 2010).

Holding throughout (format): cell-based
One data set has as its system Staphylococcus aureus. The experiment in a line: MIC by tube dilution method. The conditions noted are these: observed, S. aureus, 37 °C 24 h.
The test system of a further data set is Para-influenza-3 virus. The experiment in a line: organism not typed. The conditions noted are these: Vero, read-out: EC50 Para-influenza-3 virus.
The test system of a further data set is Bacillus subtilis. Description: MIC by tube dilution method. Conditions: observed, B. subtilis, 37 °C 24 h. In short, it runs like this: (§1)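 Test compound is diluted in double strength nutrient broth (I.P.) by tube dilution, with ciprofloxacin as reference. Samples incubated at 37 °C for 24 h. MIC is the lowest concentration inhibiting microbial growth, transformed into pMIC for analysis.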

Data set [1] relates to S. aureus, B. subtilis and E. coli. The experiment in a line: Average antibacterial activity. Conditions: average antibacterial activity (pMICsa + pMICbs + pMICec)/3.
The test system of the next data set is HeLa cells. The experiment in a line: Cytotoxicity in uninfected cell cultures. Conditions: cell morphology. In short, it runs like this:
(§2)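 Uninfected cell cultures are exposed to serial dilutions of test compound in parallel with the virus cytopathicity assays. Cells are examined microscopically. Minimum cytotoxic concentration is the lowest concentration causing a microscopically detectable alteration of normal cell morphology.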

In the next data set the test system is Vero cells. The experiment in a line: Cytotoxicity in uninfected cell cultures. The conditions noted are these: cell morphology. In short, it runs like this: as §2
Another data set concerns Reovirus-1. The experiment in a line: organism not typed. Conditions: Vero, read-out: EC50 Reovirus-1.
A further data set concerns Aspergillus niger. Description: MIC by tube dilution method. The conditions noted are these: observed, A. niger, 25 °C 7 d.
In another data set the test system is Feline Herpes virus. The experiment in a line: organism not typed. Conditions: CRFK, read-out: EC50 Feline Corona Virus.
Data set [2] concerns S. aureus, B. subtilis, E. coli, C. albicans and A. niger. Description: Average antimicrobial activity. Conditions: mean of five pMIC values.
Another data set concerns C. albicans and A. niger. Description: Average antifungal activity. Conditions: average antifungal activity (pMICca + pMICan)/2.
The test system of a further data set is HEL cells. Description: Cytotoxicity in uninfected cell cultures. Conditions: microscopically detectable alteration of cell morphology. In short, it runs like this:
as §2

For the next data set, the system named is Candida albicans. Description: MIC by tube dilution method. The conditions noted are these: observed, C. albicans, 37 °C 48 h.
A further data set has as its system Escherichia coli. Description: MIC by tube dilution method. The conditions noted are these: observed, E. coli, 37 °C 24 h. An outline of the steps:
as §1

Molecules are shown by their SMILES. Marks after values point to notes of the source that are not given here. Bounds are passed on as bounds.

Usually EC50 stands for the concentration at which the effect is half-maximal. As for `O=C(c1ccc([N+](=O)[O-])cc1)n1c(-c2ccc(S(=O)(=O)O)cc2)nc2ccccc21` [Compound 9, 4-[1-(4-Nitrobenzoyl)-1H-benzoimidazol-2-yl]-benzenesulfonic acid], the pMICsa in the data set on Staphylococcus aureus is 2.43. In addition, the concentration for a half-maximal effect (EC50) in the data set with Para-influenza-3 virus, in the data set with Reovirus-1 and in the data set with Feline Herpes virus was over 100 µg/mL in each case. This compound came in with a pMICbs with Bacillus subtilis of 2.43. Besides, in data set [1], the pMICab turned out to be 2.43. The “Cytotoxicity Minimum cytotoxic concentration” value with HeLa cells is over 100 µg/mL. The Minimum cytotoxic concentration with Vero cells and with HEL cells was over 100 µg/mL in each case. This compound had a pMICan in the data set with Aspergillus niger of 1.53. The compound also returned a pMICam in [2] of 2.19. Also, in the data set on C. albicans and A. niger, the pMICaf is reported as 1.83. This compound gave a pMICca in the data set on Candida albicans of 2.13. In the data set with Escherichia coli, this compound showed a pMICec of 2.43.

Consider `CCCCCCCCCCCCCCCC(=O)n1c(-c2ccc(S(=O)(=O)O)cc2)nc2ccccc21` [Compound 19], for which the pMICsa with Staphylococcus aureus is recorded as 2.23. Besides, the half-maximal effective concentration (EC50) in the data set with Para-influenza-3 virus, with Reovirus-1 and in the data set with Feline Herpes virus was over 100 µg/mL each time. In addition, the pMICbs in the data set on Bacillus subtilis was found to be 2.23. Besides, the pMICab in data set [1] came out at 2.02. Moreover, the “Cytotoxicity Minimum cytotoxic concentration” value with HeLa cells is over 100 µg/mL. For the same compound, the Minimum cytotoxic concentration in the data set on Vero cells and in the data set with HEL cells was over 100 µg/mL in each case. Besides, the pMICan in the data set on Aspergillus niger stood at 1.61. Further, in [2], the pMICam is 1.86. In addition, the pMICaf with C. albicans and A. niger came out at 1.61. Moreover, the pMICca in the data set with Candida albicans was determined as 1.61. In addition, the pMICec in the data set with Escherichia coli worked out at 1.61.

On to `C=CC(=O)n1c(-c2ccc(S(=O)(=O)O)cc2)nc2ccccc21` [Compound 13], for which the pMICsa in the data set on Staphylococcus aureus is on record as 1.72. Further, the EC50 in the data set with Para-influenza-3 virus is over 100 µg/mL; in the data set on Reovirus-1, over 100 µg/mL; in the data set with Feline Herpes virus, over 20 µg/mL. Moreover, in the data set on Bacillus subtilis, the pMICbs turned out to be 2.02. The pMICab in data set [1] came to 2.02. The “Cytotoxicity Minimum cytotoxic concentration” value in the data set on HeLa cells was over 100 µg/mL. Besides, the results for the Minimum cytotoxic concentration in the data set on Vero cells and with HEL cells were over 100 µg/mL and 100 µg/mL, respectively. The compound also gave a pMICan in the data set on Aspergillus niger of 1.12. Moreover, the pMICam in [2] was determined as 1.72. For the same compound, in the data set on C. albicans and A. niger, the pMICaf turned out to be 1.27. The same compound showed a pMICca in the data set on Candida albicans of 1.42. The compound further came in with a pMICec in the data set on Escherichia coli of 2.32.

With `Nc1ccc(C(=O)n2c(-c3ccc(S(=O)(=O)O)cc3)nc3ccccc32)cc1` [Compound 3], the pMICsa with Staphylococcus aureus came out at 2.10. In addition, the concentration for a half-maximal effect (EC50) in the data set with Para-influenza-3 virus, with Reovirus-1 and in the data set with Feline Herpes virus was over 100 µg/mL throughout. In the data set with Bacillus subtilis, this compound displayed a pMICbs of 1.80. Besides, in data set [1], the pMICab turned out to be 2.00. In addition, in the data set with HeLa cells, the “Cytotoxicity Minimum cytotoxic concentration” value was over 100 µg/mL. In addition, the Minimum cytotoxic concentration in the data set with Vero cells and in the data set with HEL cells was over 100 µg/mL throughout. Besides, in the data set on Aspergillus niger, the pMICan is given as 1.50. This compound also displayed a pMICam in data set [2] of 1.74. Moreover, the pMICaf in the data set with C. albicans and A. niger came out at 1.35. For the same compound, in the data set on Candida albicans, the pMICca is reported as 1.20. Further, in the data set on Escherichia coli, the pMICec came out at 2.10.

Regarding `COc1ccc(C(=O)n2c(-c3ccc(S(=O)(=O)O)cc3)nc3ccccc32)cc1` [Compound 8], in the data set on Staphylococcus aureus, the pMICsa is reported as 2.12. Besides, the half-maximal effective concentration (EC50) with Para-influenza-3 virus, with Reovirus-1 and in the data set on Feline Herpes virus was over 100 µg/mL throughout. The compound also registered a pMICbs in the data set on Bacillus subtilis of 2.12. Moreover, in data set [1], the pMICab stood at 2.12. Further, in the data set with HeLa cells, the “Cytotoxicity Minimum cytotoxic concentration” value is over 100 µg/mL. The Minimum cytotoxic concentration with Vero cells and in the data set with HEL cells was over 100 µg/mL each time. Further, the pMICan in the data set with Aspergillus niger came to 1.21. In addition, the pMICam in [2] worked out at 1.82. For the same compound, in the data set on C. albicans and A. niger, the pMICaf was 1.36. Besides, in the data set with Candida albicans, the pMICca came to 1.51. Further, the pMICec with Escherichia coli is 2.12.

Compound `C/C=C/C(=O)n1c(-c2ccc(S(=O)(=O)O)cc2)nc2ccccc21` [Compound 12] displayed a pMICsa in the data set with Staphylococcus aureus of 1.85. Also, the EC50 with Para-influenza-3 virus, in the data set on Reovirus-1 and in the data set on Feline Herpes virus was over 100 µg/mL throughout. Besides, the pMICbs in the data set on Bacillus subtilis stood at 1.85. The pMICab in [1] is listed as 1.85. In addition, in the data set on HeLa cells, the “Cytotoxicity Minimum cytotoxic concentration” value is over 100 µg/mL. For the same compound, the Minimum cytotoxic concentration in the data set on Vero cells and with HEL cells was over 100 µg/mL in each case. In addition, the pMICan in the data set with Aspergillus niger is 0.84. Moreover, in data set [2], the pMICam amounted to 1.57. In the data set with C. albicans and A. niger, the pMICaf came to 1.14. In the data set on Candida albicans, this compound showed a pMICca of 1.44. This compound also displayed a pMICec in the data set with Escherichia coli of 1.85.

Take `O=C(c1cccc(O)c1)n1c(-c2ccc(S(=O)(=O)O)cc2)nc2ccccc21` [Compound 6]: the pMICsa in the data set with Staphylococcus aureus came to 2.10. Further, the 50% effective concentration (EC50) in the data set with Para-influenza-3 virus, in the data set on Reovirus-1 and with Feline Herpes virus was over 100 µg/mL throughout. This compound displayed a pMICbs in the data set on Bacillus subtilis of 2.15. In [1], the pMICab is 2.22. For the same compound, the “Cytotoxicity Minimum cytotoxic concentration” value in the data set on HeLa cells was over 100 µg/mL. Also, the Minimum cytotoxic concentration in the data set on Vero cells and in the data set with HEL cells was over 100 µg/mL throughout. In the data set on Aspergillus niger, this compound displayed a pMICan of 1.20. The compound further showed a pMICam in data set [2] of 1.87. Also, in the data set with C. albicans and A. niger, the pMICaf is recorded as 1.35. The same compound yielded a pMICca with Candida albicans of 1.50. The pMICec with Escherichia coli came out at 2.40.

In the data set with Staphylococcus aureus, `O=C(c1ccccc1O)n1c(-c2ccc(S(=O)(=O)O)cc2)nc2ccccc21` [Compound 16] had a pMICsa of 2.10. Besides, the EC50 in the data set on Para-influenza-3 virus, with Reovirus-1 and in the data set on Feline Herpes virus was over 100 µg/mL in each case. In addition, the pMICbs in the data set with Bacillus subtilis is given as 2.10. Moreover, in data set [1], the pMICab was found to be 2.15. Besides, the “Cytotoxicity Minimum cytotoxic concentration” value in the data set on HeLa cells is over 100 µg/mL. The Minimum cytotoxic concentration in the data set with Vero cells and in the data set on HEL cells was over 100 µg/mL each time. This compound displayed a pMICan with Aspergillus niger of 1.50. In data set [2], this compound yielded a pMICam of 1.89. For the same compound, in the data set with C. albicans and A. niger, the pMICaf is 1.50. Besides, the pMICca with Candida albicans is recorded as 1.50. Further, in the data set on Escherichia coli, the pMICec was 2.26.

With `OC(Cn1cncn1)(Cn1cncn1)c1ccc(F)cc1F` [Fluconazole, fluconazole, reference compound], the pMICan in the data set on Aspergillus niger is recorded as 2.64**. Also, in the data set on C. albicans and A. niger, the pMICaf is listed as 2.64. Besides, the pMICca in the data set with Candida albicans is listed as 2.64**.

Consider `O=C(O)c1cn(C2CC2)c2cc(N3CCNCC3)c(F)cc2c1=O` [Ciprofloxacin, ciprofloxacin, reference compound], for which the pMICsa in the data set on Staphylococcus aureus is recorded as 2.61*. Moreover, the pMICbs with Bacillus subtilis is 2.61*. In addition, the pMICab in [1] was determined as 2.61. Further, in the data set with Escherichia coli, the pMICec is listed as 2.61*.

On to `Nc1ccccc1C(=O)n1c(-c2ccc(S(=O)(=O)O)cc2)nc2ccccc21` [Compound 1], for which the pMICsa in the data set on Staphylococcus aureus is 1.80. The EC50 in the data set on Para-influenza-3 virus, in the data set on Reovirus-1 and in the data set with Feline Herpes virus was over 4 µg/mL in each case. The compound further showed a pMICbs in the data set with Bacillus subtilis of 2.03. Further, the pMICab in [1] was determined as 2.08. In addition, the “Cytotoxicity Minimum cytotoxic concentration” value with HeLa cells was at least 20 µg/mL. This compound also gave a pMICan with Aspergillus niger of 1.50. The compound further registered a pMICam in [2] of 1.89. Moreover, the pMICaf in the data set with C. albicans and A. niger is 1.60. This compound showed a Minimum cytotoxic concentration in the data set with HEL cells of over 100 µg/mL. This compound also displayed a pMICca in the data set on Candida albicans of 1.70. Further, in the data set on Escherichia coli, the pMICec came to 2.40.
